# Laboratory results reported in ChEMBL document CHEMBL2321834 (J Med Chem, 2013).
# The source made the active and inactive calls. No cut-off for these calls is given here.
# Columns and labels:
# [1] = species on record: Homo sapiens; experiment: Selectivity ratio of IC50 for 17beta-HSD1 in human placental microsomal fraction to IC50 for 17beta-HSD2 in human placental microsomal fraction; type: microsomes; conditions: Microsome
# [2] = molecular target: T1, 17-beta-hydroxysteroid dehydrogenase type 2 (Homo sapiens) (UniProt P37059); conditions: Placenta, Microsomal, at 1 µM
# T1 sequence (whole entry): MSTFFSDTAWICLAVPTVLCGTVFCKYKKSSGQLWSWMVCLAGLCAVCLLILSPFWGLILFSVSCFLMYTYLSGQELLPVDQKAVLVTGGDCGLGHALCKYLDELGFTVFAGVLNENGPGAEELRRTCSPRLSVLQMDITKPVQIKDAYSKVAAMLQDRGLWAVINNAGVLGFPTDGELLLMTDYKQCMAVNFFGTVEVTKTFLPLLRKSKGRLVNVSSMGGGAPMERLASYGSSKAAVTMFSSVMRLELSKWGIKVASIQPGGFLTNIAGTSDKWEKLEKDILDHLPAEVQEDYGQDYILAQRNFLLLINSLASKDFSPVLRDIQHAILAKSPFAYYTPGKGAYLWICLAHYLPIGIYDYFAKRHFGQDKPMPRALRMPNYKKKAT
# [3] = molecular target: T2, 17-beta-hydroxysteroid dehydrogenase type 1 (Homo sapiens) (UniProt P14061); conditions: at 1 µM
# T2 sequence (whole entry): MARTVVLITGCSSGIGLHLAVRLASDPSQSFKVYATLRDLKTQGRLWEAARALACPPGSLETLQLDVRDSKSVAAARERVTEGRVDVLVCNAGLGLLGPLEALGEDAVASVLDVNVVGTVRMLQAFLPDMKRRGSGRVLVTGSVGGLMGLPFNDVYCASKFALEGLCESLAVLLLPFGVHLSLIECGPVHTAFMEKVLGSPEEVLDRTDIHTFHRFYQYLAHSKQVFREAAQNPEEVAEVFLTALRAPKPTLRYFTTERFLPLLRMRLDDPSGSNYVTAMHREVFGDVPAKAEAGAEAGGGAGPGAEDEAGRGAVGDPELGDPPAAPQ
# [4] = molecular target: T3, Estrogen receptor (Homo sapiens) (UniProt P03372); experiment: Displacement of [3H]E2 from human recombinant ERalpha after 1 hr by scintillation counting analysis relative to E2
# T3 sequence (whole entry): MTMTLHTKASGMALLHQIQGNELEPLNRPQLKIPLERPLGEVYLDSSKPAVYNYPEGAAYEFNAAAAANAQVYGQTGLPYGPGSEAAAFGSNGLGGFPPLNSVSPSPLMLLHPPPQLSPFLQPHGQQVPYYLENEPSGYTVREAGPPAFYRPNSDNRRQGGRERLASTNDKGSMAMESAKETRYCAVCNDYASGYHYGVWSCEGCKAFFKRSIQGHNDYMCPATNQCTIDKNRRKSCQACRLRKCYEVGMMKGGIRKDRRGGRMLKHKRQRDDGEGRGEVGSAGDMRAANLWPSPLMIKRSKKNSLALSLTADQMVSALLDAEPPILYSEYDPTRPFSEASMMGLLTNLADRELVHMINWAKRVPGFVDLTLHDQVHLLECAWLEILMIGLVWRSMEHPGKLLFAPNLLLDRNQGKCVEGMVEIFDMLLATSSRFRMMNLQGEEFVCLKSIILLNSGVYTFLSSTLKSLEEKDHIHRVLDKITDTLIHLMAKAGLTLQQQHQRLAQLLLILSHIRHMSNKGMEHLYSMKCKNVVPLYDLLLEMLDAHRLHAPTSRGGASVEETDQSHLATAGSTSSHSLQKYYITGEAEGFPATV
# Outline: (§1)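 Competitive binding assay against ERα and ERβ, with E2 as internal reference.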
# [5] = molecular target: Estrogen receptor beta (Homo sapiens) (UniProt Q92731); experiment: Displacement of [3H]E2 from human recombinant ERbeta after 1 hr by scintillation counting analysis relative to E2; outline: as §1
# Chain of Estrogen receptor beta (Homo sapiens) (Q92731 whole entry): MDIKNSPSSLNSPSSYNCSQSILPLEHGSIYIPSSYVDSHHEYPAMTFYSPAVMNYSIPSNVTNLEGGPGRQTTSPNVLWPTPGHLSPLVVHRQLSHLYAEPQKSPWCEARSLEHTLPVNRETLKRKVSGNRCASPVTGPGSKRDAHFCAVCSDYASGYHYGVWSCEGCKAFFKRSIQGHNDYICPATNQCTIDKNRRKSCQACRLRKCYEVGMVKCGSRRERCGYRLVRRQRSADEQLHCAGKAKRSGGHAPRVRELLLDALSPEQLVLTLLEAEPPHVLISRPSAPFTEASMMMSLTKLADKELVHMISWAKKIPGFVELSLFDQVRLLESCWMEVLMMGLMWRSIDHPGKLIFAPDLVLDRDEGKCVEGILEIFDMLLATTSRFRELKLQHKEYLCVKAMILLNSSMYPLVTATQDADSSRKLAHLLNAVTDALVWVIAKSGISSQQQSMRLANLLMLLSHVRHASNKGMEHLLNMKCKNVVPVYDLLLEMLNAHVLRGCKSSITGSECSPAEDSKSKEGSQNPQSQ
# [6] = molecular target: T1, 17-beta-hydroxysteroid dehydrogenase type 2 (Homo sapiens); experiment: Inhibition of 17beta-HSD2 in human MDA-MB-231 cells using [3H]E2 as substrate at 1 uM after 6 hrs by HPLC analysis; type: cell-based
# [7] = molecular target: T4, 17-beta-hydroxysteroid dehydrogenase type 2 (Homo sapiens, UniProt P37059); experiment: Inhibition of 17beta-HSD2 (unknown origin)
# T4 sequence (P37059 whole entry): T1 sequence (whole entry)
# Outline: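 Microsomal fraction of human placenta as enzyme source, incubated with tritiated E2, cofactor and inhibitor. Substrate and product separated by HPLC to give percent inhibition. IC50 determined for selected compounds.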
# [8] = molecular target: T5, 17-beta-hydroxysteroid dehydrogenase type 1 (Homo sapiens, UniProt P14061); experiment: Inhibition of 17beta-HSD1 in human placental cytosolic fraction using [3H]E1 as substrate assessed as formation of E2 by HPLC analysis
# T5 sequence (P14061 whole entry): T2 sequence (whole entry)
# [9] = molecular target: T6, Peroxisomal multifunctional enzyme type 2 (Homo sapiens) (UniProt P51659); experiment: Inhibition of human recombinant 17beta-HSD4 SDR domain expressed in Escherichia coli using [6,7-3H]E2 as substrate at 1 uM by scintillation counting analysis
# T6 sequence (whole entry): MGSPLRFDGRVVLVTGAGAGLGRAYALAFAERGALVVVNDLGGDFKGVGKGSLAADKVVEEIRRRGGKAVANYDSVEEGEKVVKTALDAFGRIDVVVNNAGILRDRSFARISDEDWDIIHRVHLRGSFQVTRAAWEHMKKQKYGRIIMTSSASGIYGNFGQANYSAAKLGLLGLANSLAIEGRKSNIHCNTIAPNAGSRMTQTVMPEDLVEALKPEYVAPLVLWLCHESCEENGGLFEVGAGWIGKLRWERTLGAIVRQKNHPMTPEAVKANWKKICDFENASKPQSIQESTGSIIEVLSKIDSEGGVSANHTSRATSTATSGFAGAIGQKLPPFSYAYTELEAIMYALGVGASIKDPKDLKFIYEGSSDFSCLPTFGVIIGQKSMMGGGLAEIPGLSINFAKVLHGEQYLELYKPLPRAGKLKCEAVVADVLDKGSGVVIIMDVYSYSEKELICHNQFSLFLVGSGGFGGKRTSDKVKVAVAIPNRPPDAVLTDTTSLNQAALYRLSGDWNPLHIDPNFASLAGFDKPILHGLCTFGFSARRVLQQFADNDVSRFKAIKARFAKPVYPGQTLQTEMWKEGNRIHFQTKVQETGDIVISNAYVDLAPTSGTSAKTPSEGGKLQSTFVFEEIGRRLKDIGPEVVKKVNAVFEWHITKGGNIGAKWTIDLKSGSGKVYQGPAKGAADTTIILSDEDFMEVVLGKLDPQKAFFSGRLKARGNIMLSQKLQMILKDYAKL
# [10] = molecular target: T7, Aldo-keto reductase family 1 member C3 (Homo sapiens) (UniProt P42330); experiment: Inhibition of human recombinant 17beta-HSD5 expressed in Escherichia coli using [1,2,6,7-3H]A-dione as substrate at 1 uM by scintillation counting analysis
# T7 sequence (whole entry): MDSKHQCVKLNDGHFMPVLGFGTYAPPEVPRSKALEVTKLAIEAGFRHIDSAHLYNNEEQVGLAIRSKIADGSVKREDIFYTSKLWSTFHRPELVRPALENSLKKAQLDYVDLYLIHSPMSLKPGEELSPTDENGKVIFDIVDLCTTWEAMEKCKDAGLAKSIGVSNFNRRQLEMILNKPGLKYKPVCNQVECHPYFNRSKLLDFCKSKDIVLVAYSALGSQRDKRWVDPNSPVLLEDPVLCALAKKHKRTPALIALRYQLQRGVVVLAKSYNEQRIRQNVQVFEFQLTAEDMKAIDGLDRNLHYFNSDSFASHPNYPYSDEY
inhibition [2],inhibition [3],RBA [4],RBA [5],Compound,other results
,,< 0.1%,< 0.1%,COc1ccc(-c2ccc(C(=O)N(C)c3cccc(OC)c3)s2)cc1,
,< 10%,,,COc1cccc(CN(C)C(=O)c2ccc(-c3ccccc3OC)s2)c1,
82%,24%,< 0.1%,< 0.1%,COc1cccc(N(C)C(=O)c2ccc(-c3ccccc3)s2)c1,Ratio IC50 [1]: 21
37%,23%,,,CN(CCc1cccc(O)c1)C(=O)c1ccc(-c2cccc(O)c2)s1,
11%,< 10%,,,CN(CCc1cccc(O)c1)C(=O)c1ccc(-c2ccccc2)s1,
72%,15%,< 0.1%,< 0.1%,COc1cccc(N(C)C(=O)c2ccc(-c3ccc(OC)c(F)c3)s2)c1,IC50 [8]: > 40000 nM
60%,10%,,,CN(Cc1cccc(O)c1)C(=O)c1cccc(-c2cccc(O)c2)c1,
64%,< 10%,,,COc1cccc(-c2cccc(C(=O)N(C)c3cccc(OC)c3)c2)c1,
49%,18%,,,COc1ccc(N(C)C(=O)c2ccc(-c3cccc(OC)c3F)s2)cc1,
,,< 0.1%,< 0.1%,COc1cccc(N(C)C(=O)c2ccc(-c3cccc(C)c3)s2)c1,
63%,< 10%,,,COc1cccc(CN(C)C(=O)c2ccc(-c3cccc(OC)c3)s2)c1,
87%,< 10%,< 0.1%,< 0.1%,COc1cccc(-c2ccc(C(=O)N(C)c3cccc(C)c3)s2)c1,Ratio IC50 [1]: 55

# The next lines start with the compound.
Compound,inhibition [2],inhibition [3],RBA [4],RBA [5],other results
CN(Cc1cccc(O)c1)C(=O)c1ccc(-c2cccc(O)c2)s1,70%,21%,,,Ratio IC50 [1]: 14
CN(Cc1cccc(O)c1)C(=O)c1ccc(-c2ccccc2O)s1,83%,16%,,,
COc1cccc(-c2ccc(C(=O)N(C)c3cccc(OC)c3)s2)c1,,,< 0.1%,< 0.1%,
COc1cccc(-c2ccc(C(=O)N(C)c3cccc(-c4ccccc4)c3)s2)c1,83%,50%,< 0.1%,< 0.1%,Ratio IC50 [1]: 8
CN(Cc1cccc(O)c1)C(=O)c1ccc(-c2cccc(F)c2)s1,71%,20%,,,
COc1cccc(CCN(C)C(=O)c2ccc(-c3ccccc3)s2)c1,18%,11%,,,
COc1cccc(CN(C)C(=O)c2ccc(-c3ccc(C#N)cc3)s2)c1,< 10%,< 10%,,,
COc1cccc(-c2ccc(C(=O)N(C)c3cccc(C)c3)s2)c1F,,,< 0.1%,< 0.1%,
COc1cccc(CCN(C)C(=O)c2ccc(-c3cccc(F)c3)s2)c1,< 10%,< 10%,,,
COc1cccc(N(C)C(=O)c2ccc(-c3c(F)ccc(OC)c3F)s2)c1,,,< 0.1%,< 0.1%,
COc1cccc(N(C)C(=O)c2ccc(-c3cccc(N(C)C)c3)s2)c1,82%,11%,< 0.1%,< 0.1%,Ratio IC50 [1]: 63; inhibition [6]: 71%
COc1ccc(-c2cccc(C(=O)N(C)Cc3cccc(OC)c3)c2)cc1,13%,< 10%,,,
Cc1cccc(N(C)C(=O)c2ccc(-c3cccc(O)c3)s2)c1,71%,24%,< 0.1%,< 0.1%,Ratio IC50 [1]: 11
COc1cccc(-c2ccc(C(=O)N(C)c3cccc(C(F)(F)F)c3)s2)c1,75%,13%,< 0.1%,< 0.1%,Ratio IC50 [1]: 17
COc1cccc(N(C)C(=O)c2ccc(-c3ccc(OC)cc3OC)s2)c1,77%,30%,< 0.1%,< 0.1%,Ratio IC50 [1]: 6
Cn1nc(-c2cccc(O)c2)nc1-c1ccc(-c2cccc(O)c2)cc1,,,,,IC50 [7]: 1400 nM
C[C@]12CC[C@@H]3c4ccc(O)cc4CC[C@H]3[C@@H]1CC[C@@]21CCCC(=O)O1,,,,,IC50 [7]: 34 nM
COc1cccc(N(C)C(=O)c2ccc(-c3ccc(F)c(OC)c3)s2)c1,66%,17%,,,
COc1cccc(N(C)C(=O)c2ccc(-c3cccc(SC)c3)s2)c1,,,< 0.1%,< 0.1%,
COc1cccc(N(C)C(=O)c2ccc(-c3cccc(C)c3F)s2)c1,,,< 0.1%,< 0.1%,
COc1cccc(CCN(C)C(=O)c2ccc(-c3cccc(OC)c3)s2)c1,31%,< 10%,,,
CN1C(=O)C[C@@H](c2ccccc2)[C@H]1[C@H](O)c1ccc(-c2cccnc2)s1,,,,,inhibition [9]: inactive; inhibition [10]: 88%
CN(CCc1cccc(O)c1)C(=O)c1ccc(-c2cccc(F)c2)s1,17%,12%,,,
